# “Also recorded” adds a separate entry of the source. Like-named read-outs stand apart in the source and are kept apart here.
# How the values were obtained:
# [1] = ref Chen et al., 2016, cited from earlier work; for CLint,in vivo: RT-S9
# [2] = Rainbow trout liver S9 substrate depletion assay; type: in vitro ADME, rainbow trout (Oncorhynchus mykiss); conditions: for Depletion / biotransformation in RT-S9 assay (in words): active RT-S9, tested individually, up to 2 h
# [3] = N-demethylation metabolite formation in RT-S9 assay; type: in vitro ADME, rainbow trout (Oncorhynchus mykiss); conditions: for Time of peak concentration of 2° alkylamine metabolite: 2-h RT-S9 assay; for 1° alkylamine product present at last time point as % of removed parent: 120 min
# How it was run: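 Trout liver S9 (2 mg/ml protein) with 2 mM NADPH, 2 mM UDPGA, 0.1 mM PAPS, 5 mM GSH and alamethicin, pH 7.8, 11 °C; substrate starts at about 1.0 µM. Sampled at 0, 20, 40, 60, 90 and 120 min and quenched in ice-cold acetonitrile. N-demethylated products scanned by LC–MS/MS and quantified against external standards. Metabolite mass divided by parent mass removed at the same time point.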
# [4] = RT-S9 substrate depletion assay, cationic surfactants tested as mixtures of six; type: in vitro ADME, rainbow trout (Oncorhynchus mykiss); conditions: for Clearance rate in mixture compared with single-compound assay (in words): Mixture 1; for CLint,in vivo lower in mixture than tested individually: Mixture 2
# [5] = Cofactor-limited depletion of T12 in RT-S9 assay; type: in vitro ADME, rainbow trout (Oncorhynchus mykiss)
# How it was run: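 Pooled liver S9 from five trout, 2 mg/ml protein, in 100 mM PPBS pH 7.8 with 10 μg/ml alamethicin, at 11 °C; substrate starts at about 1.0 µM. Duplicate six-sample time series over 60 min, either with no added cofactors, NADPH (2 mM) alone, NADPH plus UDPGA (2 mM), GSH (5 mM) or PAPS (0.1 mM), or all cofactors. Parent and N-demethyl product measured by LC–MS/MS.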
# [6] = human liver microsomes; ref Seguin et al., 2019; cited from earlier work
# [7] = Baseline equilibrium BCF predicted from DMLW and phospholipid content; set-up: species or system fish; conditions: fML of 1%
# [8] = In vitro half-life with human liver microsomes; type: in vitro ADME
# [9] = 14C-labeled, 1.1 × 10^6 cells/ml, by 2.5 h; ref Bernhard et al., 2006; cited from earlier work
smiles,measurement,setting,value
CCCCCCCCN [P8],Depletion / biotransformation in RT-S9 (in words),[1],no significant depletion
"CCCCCCCCCCCCCCCC[N+](C)(C)C.[Cl-] [Q16, N,N,N-Trimethylhexadecylammonium chloride]",Depletion / biotransformation in RT-S9 assay (in words),[2],no significant biotransformation
"CCCCCCCCCCN(C)C [T10, N,N-Dimethyldecylamine]",Depletion / biotransformation in RT-S9 assay (in words),[2],reduced below the limit of quantitation
same,Time of peak concentration of 2° alkylamine metabolite,[3],20 min
same,Clearance rate in mixture compared with single-compound assay (in words),[4],not significantly different
CCCCCCCCCCCC[N+](C)(C)C.[Cl-] [Q12],Depletion / biotransformation in RT-S9 (in words),[1],identical result
"CCCCCCCCCC[N+](C)(C)C.[Br-] [Q10, N,N,N-Trimethyldecylammonium bromide]",Depletion / biotransformation in RT-S9 assay (in words),[2],no significant biotransformation
"CCCCCCCCCCCCN(C)C [T12, N,N-Dimethyldodecylamine]","CLint,in vivo",[1],472 ml h^–1 g liver^–1
same,Depletion / biotransformation in RT-S9 assay (in words),[2],reduced below the limit of quantitation
same,"CLint,in vivo",[5]; RT-S9 with only NADPH added,224 ml h^–1 g liver^–1
same,Clearance (in words),"[5]; UDPGA or GSH in combination with NADPH, vs NADPH only",did not result in increased clearance
same,Depletion (in words),"[5]; active RT-S9, no added cofactors",no significant depletion
CCCCCCCCCC[N+](C)(C)Cc1ccccc1.[Cl-] [BAC10],In vitro half-life,[6],1 min
"CCCCCCCCCCCCCCN(C)C [T14, N,N-Dimethyltetradecylamine]",Factor by which BCFbaseline estimate exceeds empirical BCF or BAF,[7],3.1
"CCCCCCCCCCCCCCN [P14, Tetradecylamine]",Depletion / biotransformation in RT-S9 assay (in words),[2],No significant depletion
"CCCCCCCCCCCCCCCCCCN(C)C [T18, N,N‐dimethyloctadecylamine]",Factor by which BCFbaseline estimate exceeds empirical BCF or BAF,[7],128
"CCCCCCCCCCCCCN(C)C [T13, N,N-Dimethyltridecylamine]",Clearance rate in mixture compared with single-compound assay (in words),[4],not significantly different
"CCCCCCCCCCCC[N+](C)(C)Cc1ccccc1 [BAC12, Benzyldimethyldodecylammonium chloride]","HLM CLint,in vitro faster than RT-S9 CLint,in vitro",[8]; HLM vs present study RT-S9,approximately 100 times
same,"CLint,in vitro corresponding to HLM half-life","[8]; from half-life of ref Seguin et al., 2019",13.86 ml h^–1 mg protein^–1
same,In vitro half-life,[6],3 min
same,"CLint,in vitro","[2]; RT-S9, present study, tested individually",0.14 ml h^–1 mg protein^–1
same,Depletion / biotransformation in RT-S9 assay (in words),[2],significant depletion
"CCCCCCCCCCCCNC [S12, N-Methyldodecylamine]","CLint,in vivo",[1],162 ml h^–1 g liver^–1
same,1° alkylamine product present at last time point as % of removed parent,[3],25%
same,"CLint,in vivo lower in mixture than tested individually",[4],50%
"CCCCCCCCN(C)C [T8, N,N-Dimethyloctylamine]","CLint,in vivo",[1],184 ml h^–1 g liver^–1
"CCCCCCCCCCCCCCCCN [P16, Hexadecylamine]",Depletion / biotransformation in RT-S9 assay (in words),[2],No significant depletion; also recorded: no detectable biotransformation
same,"Concentration remaining, % of starting value",[9],56.0 ± 1.3%
same,Factor by which BCFbaseline estimate exceeds empirical BCF or BAF,[7],70
"CCCCCCCCCCCCCCCCN(C)C [T16, N,N-Dimethylhexadecylamine]",Time of peak concentration of 2° alkylamine metabolite,[3],120 min
same,Factor by which BCFbaseline estimate exceeds empirical BCF or BAF,[7],42
"CCCCCCCCCN(C)C [T9, N,N-Dimethylnonylamine]",Depletion / biotransformation in RT-S9 assay (in words),[2],reduced below the limit of quantitation
same,"CLint,in vivo lower in mixture than tested individually",[4],43%
"CCCCCCCCCCCCCC[N+](C)(C)Cc1ccccc1.[Cl-] [BAC14, Benzyldimethyltetradecylammonium chloride]",Depletion / biotransformation in RT-S9 assay (in words),[2],No significant depletion
"CCCCCCCCCCCCCCCCNC [S16, N-Methylhexadecylamine]",1° alkylamine product present at last time point as % of removed parent,[3],55%
same,"CLint,in vivo lower in mixture than tested individually",[4],70%
same,Factor by which BCFbaseline estimate exceeds empirical BCF or BAF,[7],49
"CCCCCCCCCCNC [S10, N-Methyldecylamine]",1° alkylamine product present at last time point as % of removed parent,[3],10%
"CCCCCCCCCCCCCN [P13, Tridecylamine]",Factor by which BCFbaseline estimate exceeds empirical BCF or BAF,[7],10
same,Predicted BCFbaseline,[7],"14,000 L kg^–1"
"CCCCCCCCCCCCCC[N+](C)(C)C.[Cl-] [Q14, N,N,N-Trimethyltetradecylammonium chloride]",Depletion / biotransformation in RT-S9 assay (in words),[2],no significant biotransformation
same,Factor by which BCFbaseline estimate exceeds empirical BCF or BAF,[7],33
CCCCCCCCCCCCCCCC[N+](C)(C)Cc1ccccc1 [BAC16],In vitro half-life,[6],15 min
"CCCCCCCCCN [P9, Nonylamine]",Clearance rate in mixture compared with single-compound assay (in words),[4],not significantly different
CCCCCCCC[N+](C)(C)C.[Cl-] [Q8],Depletion / biotransformation in RT-S9 (in words),[1],identical result
"CCCCCCCCCC[N+](C)(C)CCCCCCCCCC [DDAC, didecyldimethylammonium chloride]",Factor by which BCFbaseline estimate exceeds empirical BCF or BAF,[7],420
CCCCCCCCNC [S8],Depletion / biotransformation in RT-S9 (in words),[1],negligible depletion
"CCCCCCCCCCCC(=O)OCCN [P12‐Ac, 2-aminoethyl laurate]",Clearance rate relative to alkylamine analog P12,[2]; RT-S9 assay,10 times higher
"CCCCCCCCCCCCN [P12, Dodecylamine]","CLint,in vivo",[1],37 ml h^–1 g liver^–1
same,Depletion / biotransformation in RT-S9 assay (in words),[2],No significant depletion

# Reference: PMC9187044 (Environmental Toxicology and Chemistry, 2021)
